From ChEMBL document CHEMBL1123888, “Aldosterone antagonists. 2. Synthesis and biological activities of 11,12-dehydropregnane derivatives” (J Med Chem, 1987)
Active and inactive are the calls of the source. The calls are words filed in the database; no cut-off is given here.

Tests used:
[1] = target: T1, Mineralocorticoid receptor (Rattus norvegicus) (UniProt P22199); assay: Relative binding affinity against mineralocorticoid receptor determined in rat renal cytosol using [3]Ald as ligand
T1 sequence (whole entry): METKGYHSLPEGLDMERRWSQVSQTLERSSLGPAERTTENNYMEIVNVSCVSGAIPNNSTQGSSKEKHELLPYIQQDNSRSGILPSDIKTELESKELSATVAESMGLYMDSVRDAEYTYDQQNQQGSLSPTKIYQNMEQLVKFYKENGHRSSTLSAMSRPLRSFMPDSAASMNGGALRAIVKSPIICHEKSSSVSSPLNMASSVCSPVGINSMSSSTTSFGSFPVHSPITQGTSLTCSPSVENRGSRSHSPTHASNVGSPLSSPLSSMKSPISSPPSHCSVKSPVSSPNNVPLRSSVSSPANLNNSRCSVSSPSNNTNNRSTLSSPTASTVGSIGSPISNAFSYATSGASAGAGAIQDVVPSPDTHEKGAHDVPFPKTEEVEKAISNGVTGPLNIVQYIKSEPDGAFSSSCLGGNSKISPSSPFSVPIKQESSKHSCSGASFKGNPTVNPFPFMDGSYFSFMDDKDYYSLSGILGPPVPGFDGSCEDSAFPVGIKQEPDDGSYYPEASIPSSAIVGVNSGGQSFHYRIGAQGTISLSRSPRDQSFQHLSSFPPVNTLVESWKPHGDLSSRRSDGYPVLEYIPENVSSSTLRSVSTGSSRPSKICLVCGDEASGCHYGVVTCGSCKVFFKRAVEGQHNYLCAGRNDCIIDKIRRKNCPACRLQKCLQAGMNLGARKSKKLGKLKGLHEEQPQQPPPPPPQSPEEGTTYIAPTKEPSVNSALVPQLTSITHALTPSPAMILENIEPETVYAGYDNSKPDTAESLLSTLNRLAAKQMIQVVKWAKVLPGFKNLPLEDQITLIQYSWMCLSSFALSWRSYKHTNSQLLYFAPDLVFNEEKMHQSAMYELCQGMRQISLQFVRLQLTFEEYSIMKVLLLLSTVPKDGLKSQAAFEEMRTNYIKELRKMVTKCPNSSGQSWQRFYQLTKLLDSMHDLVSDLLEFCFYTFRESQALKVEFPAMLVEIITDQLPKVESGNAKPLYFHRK
Procedure, shortened: (§1)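 Renal cytosol came from male Sprague-Dawley rats (4-8 weeks) adrenalectomized bilaterally 1 or 2 days earlier. It was incubated with various competitor concentrations and about 1 nM [3H]Ald for 42-48 h at 0 °C or 100-120 min at 25 °C. Bound and free steroid were separated by DCC.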

[2] = target: T1, Mineralocorticoid receptor (Rattus norvegicus); assay: Agonist activity against Mineralocorticoid receptor was determined after subcutaneous administration in Male Sprague Dawley rats; (+) =positive; assay type: functional, organism-based; conditions: filed as agonist
Rattus norvegicus = organism: Rattus norvegicus; assay: Displacement of [3H]promegestone from progestin receptor of rat uterine cytosol at 0 degree Centigrade
Procedure, shortened: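 Uteri from estradiol-primed rats supplied the cytosol. It was incubated with various competitor concentrations and about 1 nM [3H]promegestone for 16-20 h at 0 °C. Bound and free steroid were separated by DCC. RBA (progesterone = 100%) = 100 × ratio of the 50%-inhibition concentrations of standard and competitor.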

[3] = target: T1, Mineralocorticoid receptor (Rattus norvegicus); assay: Relative binding affinity to the rat mineralocorticoid receptor determined in rat renal cytosol using [3]Ald as ligand; procedure, shortened: as §1
[4] = target: T1, Mineralocorticoid receptor (Rattus norvegicus); assay: Relative potency compared to Aldosterone; Range is 177-1340; assay type: functional
[5] = target: T1, Mineralocorticoid receptor (Rattus norvegicus); assay: Antagonist activity against Mineralocorticoid receptor was determined after subcutaneous administration in Male Sprague Dawley rats; assay type: functional, organism-based
Procedure, shortened: (§2)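 Male rats were bilaterally adrenalectomized (bioassay modified from Kagawa). Ald (1 µg/kg) was given sc, immediately followed by test compound in sesame oil sc or orally. Urine was collected from 2 to 6 h after steroid. Potency came from the urinary Na/K ratio of sample versus control, with 95% confidence limits.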

[6] = target: T1, Mineralocorticoid receptor (Rattus norvegicus); assay: (§3) Relative anti-mineralocorticoid potency compared to Spironolactone after oral administration; assay type: functional, organism-based; procedure, shortened: as §2
[7] = target: T2, Androgen receptor (Rattus norvegicus) (UniProt P15207); assay: Relative anti-androgenic activity as suppressive effect on weight increase of ventral prostate in castrated immature rats given testosterone propionate (95% confidence limit); assay type: functional; conditions: Prostate gland
T2 sequence (whole entry): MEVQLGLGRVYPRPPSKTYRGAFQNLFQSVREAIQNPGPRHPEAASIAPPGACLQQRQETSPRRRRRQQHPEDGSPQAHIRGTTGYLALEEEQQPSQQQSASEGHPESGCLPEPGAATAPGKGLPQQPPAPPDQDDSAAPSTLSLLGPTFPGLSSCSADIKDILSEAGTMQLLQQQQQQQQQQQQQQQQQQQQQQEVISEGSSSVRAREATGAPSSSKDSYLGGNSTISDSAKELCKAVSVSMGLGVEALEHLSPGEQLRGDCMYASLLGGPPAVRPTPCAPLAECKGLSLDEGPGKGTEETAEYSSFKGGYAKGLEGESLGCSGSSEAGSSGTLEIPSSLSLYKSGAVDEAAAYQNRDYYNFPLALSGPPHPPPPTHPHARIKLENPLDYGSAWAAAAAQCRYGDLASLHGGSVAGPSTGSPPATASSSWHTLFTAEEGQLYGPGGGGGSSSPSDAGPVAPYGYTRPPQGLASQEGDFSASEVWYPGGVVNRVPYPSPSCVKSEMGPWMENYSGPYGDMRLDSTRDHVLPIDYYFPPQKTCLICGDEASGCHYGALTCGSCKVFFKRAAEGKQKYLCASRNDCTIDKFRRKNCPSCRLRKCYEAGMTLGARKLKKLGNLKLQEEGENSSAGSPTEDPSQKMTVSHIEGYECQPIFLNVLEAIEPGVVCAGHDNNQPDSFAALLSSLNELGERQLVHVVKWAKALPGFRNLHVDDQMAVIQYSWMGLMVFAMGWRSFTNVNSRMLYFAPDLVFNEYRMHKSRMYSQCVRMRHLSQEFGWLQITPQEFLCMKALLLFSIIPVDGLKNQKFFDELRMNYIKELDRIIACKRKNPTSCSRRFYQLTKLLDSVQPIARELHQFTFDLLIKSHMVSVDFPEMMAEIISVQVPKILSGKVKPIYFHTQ
Procedure, shortened: (§4)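 Male Sprague-Dawley rats (3 weeks old) were castrated 3 days earlier. […] Suppression of accessory sex organ weight gain gave relative antiandrogenic activity.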

[8] = target: T1, Mineralocorticoid receptor (Rattus norvegicus); assay: Antagonist activity against Mineralocorticoid receptor after oral administration in Male Sprague Dawley rats; (+) =positive; assay type: functional, organism-based; conditions: filed as antagonist; procedure, shortened: as §2
[9] = target: T1, Mineralocorticoid receptor (Rattus norvegicus); assay: Antagonist activity against Mineralocorticoid receptor after po administration in Male Sprague Dawley rats; (-) = negative; assay type: functional, organism-based; procedure, shortened: as §2
[10] = target: T1, Mineralocorticoid receptor (Rattus norvegicus); assay: as §3; assay type: functional, organism-based; procedure, shortened: as §2; remark: listed apart in the source
[11] = target: T1, Mineralocorticoid receptor (Rattus norvegicus); assay: Antagonist activity against Mineralocorticoid receptor after subcutaneous administration in Male Sprague Dawley rats; (+) =positive; assay type: functional, organism-based; conditions: filed as antagonist; procedure, shortened: as §2
[12] = target: T2, Androgen receptor (Rattus norvegicus); assay: Relative anti-androgenic activity as suppressive effect on weight increase of seminal vesicle in castrated immature rats given testosterone propionate (95% confidence limit); assay type: functional; procedure, shortened: as §4
[13] = target: T1, Mineralocorticoid receptor (Rattus norvegicus); assay: Relative potency compared to Aldosterone;Range is 53-97; assay type: functional
[14] = target: T1, Mineralocorticoid receptor (Rattus norvegicus); assay: Antagonist activity against Mineralocorticoid receptor after subcutaneous administration in Male Sprague Dawley rats; (-) = negative; assay type: functional, organism-based; procedure, shortened: as §2
[15] = target: T1, Mineralocorticoid receptor (Rattus norvegicus); assay: Agonist activity against Mineralocorticoid receptor after subcutaneous administration in Male Sprague Dawley rats; (+) =positive; assay type: functional, organism-based; conditions: filed as agonist
[16] = target: T3, Progesterone receptor (Rattus norvegicus) (UniProt Q63449); assay: Relative binding affinity against progesterone receptor determined in rat […] cytosol using [3H]DHT as ligand
T3 sequence (whole entry): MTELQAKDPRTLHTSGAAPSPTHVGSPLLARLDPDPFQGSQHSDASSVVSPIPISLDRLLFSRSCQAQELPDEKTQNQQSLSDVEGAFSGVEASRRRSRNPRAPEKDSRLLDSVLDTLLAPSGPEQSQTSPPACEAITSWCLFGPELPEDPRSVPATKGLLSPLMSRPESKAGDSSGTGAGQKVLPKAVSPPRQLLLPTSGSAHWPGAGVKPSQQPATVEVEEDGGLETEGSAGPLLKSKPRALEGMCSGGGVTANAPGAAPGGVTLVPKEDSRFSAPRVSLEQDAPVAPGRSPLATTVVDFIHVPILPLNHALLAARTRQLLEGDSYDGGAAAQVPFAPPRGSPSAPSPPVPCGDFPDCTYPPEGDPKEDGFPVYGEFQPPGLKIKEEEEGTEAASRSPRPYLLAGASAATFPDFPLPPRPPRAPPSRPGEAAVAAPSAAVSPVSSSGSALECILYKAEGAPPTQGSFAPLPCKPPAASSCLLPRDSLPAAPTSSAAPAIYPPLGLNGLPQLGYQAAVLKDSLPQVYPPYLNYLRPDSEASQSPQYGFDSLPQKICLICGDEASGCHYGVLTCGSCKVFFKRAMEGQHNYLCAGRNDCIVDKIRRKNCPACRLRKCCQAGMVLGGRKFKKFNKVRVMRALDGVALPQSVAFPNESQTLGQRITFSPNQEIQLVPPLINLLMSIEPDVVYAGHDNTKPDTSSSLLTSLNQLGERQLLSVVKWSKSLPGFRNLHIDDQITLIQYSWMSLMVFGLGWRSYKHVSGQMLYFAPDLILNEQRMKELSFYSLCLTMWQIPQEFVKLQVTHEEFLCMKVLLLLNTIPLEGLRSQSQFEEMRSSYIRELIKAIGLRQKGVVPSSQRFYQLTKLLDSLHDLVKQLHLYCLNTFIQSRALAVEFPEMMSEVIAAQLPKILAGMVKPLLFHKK

[17] = target: T1, Mineralocorticoid receptor (Rattus norvegicus); assay: Relative potency compared to Aldosterone;Range 14-224; assay type: functional
[18] = target: T1, Mineralocorticoid receptor (Rattus norvegicus); assay: Relative potency compared to Aldosterone;Range 4.3-23; assay type: functional
[19] = target: T1, Mineralocorticoid receptor (Rattus norvegicus); assay: Antagonist activity against Mineralocorticoid receptor after oral administration in Male Sprague Dawley rats; (-) = negative; assay type: functional, organism-based; procedure, shortened: as §2
[20] = target: T1, Mineralocorticoid receptor (Rattus norvegicus); assay: Antagonist activity against Mineralocorticoid receptor after po administration in Male Sprague Dawley rats; (+) =positive; assay type: functional, organism-based; conditions: filed as antagonist; procedure, shortened: as §2
[21] = target: T1, Mineralocorticoid receptor (Rattus norvegicus); assay: Relative potency against mineralocorticoid receptor; assay type: functional; procedure, shortened: as §2
[22] = target: T1, Mineralocorticoid receptor (Rattus norvegicus); assay: In vivo relative Mineralocorticoid activity in Male Sprague-Dawley rats; assay type: functional, organism-based
[23] = target: T1, Mineralocorticoid receptor (Rattus norvegicus); assay: Relative potency compared to Aldosterone;Range is 1.2-1.6; assay type: functional

| Structure (SMILES) | RBA [1] | RBA (Rattus norvegicus) | RBA [3] | Activity [5] | RBA [16] | further results |
| --- | --- | --- | --- | --- | --- | --- |
| CC12CCC(=O)C=C1CCC1C2C=CC2(C)C1CC[C@@]21CCC(=O)O1 (some centres undefined) | 570% | 53% | 440% | inactive | – | Activity [2]: Agonist; Relative potency [4]: 177 |
| CC12C=CC(=O)C=C1C=CC1C2C=CC2(C)C1CC[C@@]21CCC(=O)O1 (some centres undefined) | 22% | 1.6% | 20% | – | – | Relative potency [6]: 2.08; Activity [7]: 0.42; Activity [8]: Antagonist; Activity [9]: inactive; Relative potency [10]: 0.93; Activity [11]: Antagonist; Activity [12]: 0.14 |
| CC(=O)S[C@@H]1CC2=CC(=O)CCC2(C)C2C=CC3(C)C(CC[C@@]34CCC(=O)O4)C21 (some centres undefined) | 43% | – | 169% | – | 14% | Relative potency [13]: 53; Activity [14]: inactive; Activity [15]: Agonist |
| CC12CCC(=O)C=C1C1CC1C1C2C=CC2(C)C1CC[C@@]21CCC(=O)O1 (some centres undefined) | 580% | 56% | 30% | inactive | – | Activity [2]: Agonist; Relative potency [17]: 14 |
| CC(=O)S[C@@H]1CC2=CC(=O)C=CC2(C)C2C=CC3(C)C(C4CC4[C@@]34CCC(=O)O4)C21 (some centres undefined) | 91% | – | 350% | inactive | 23% | Relative potency [18]: 4.3; Activity [19]: inactive; Activity [20]: Antagonist |
| C[C@]12CCC(=O)C=C1CC[C@@H]1[C@@H]2[C@@H](O)C[C@]2(C=O)[C@@H](C(=O)CO)CC[C@@H]12 | – | – | – | – | – | Relative potency [21]: 1; Relative activity [22]: 30 |
| CC12C=CC(=O)C=C1C1CC1C1C2C=CC2(C)C1C1CC1[C@@]21CCC(=O)O1 (some centres undefined) | 250% | – | 480% | inactive | 150% | Relative potency [23]: 1.2; Activity [19]: inactive; Activity [20]: Antagonist |
